Laboratory results taken from paper PMC8247525 (Diabetes Care, 2021).
Blank lines part the entries; values can stand above or below the substance they belong to. Starred links: 1 amine or outer side, 2 acyl side, 3 side chain; linkers in the order of their positions; H or OH if unused. Groups on a side chain read outwards from the residue. No end group written: not given here. *: point of attachment. γGlu = O=C(O)[C@H](CCC(=O)[*:2])N[*:1]; Palmitoyl = CCCCCCCCCCCCCCCC(=O)*

Columns and labels:
[1] = test system: participants with overweight or obesity and type 2 diabetes; assay: Phase 2b study: anti-drug antibodies and exposure; assay type: in vivo, human
In short: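 Dosing started at 100 µg and rose weekly by 100 µg. Anti-drug antibodies, a secondary end point, were measured in all treated participants by a high-sensitivity assay. Titers were split at 80 and related to trough drug concentrations.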

[2] = test system: participants with overweight or obesity and type 2 diabetes; assay: Phase 2b study: body weight; assay type: in vivo, human; settings: for Percent change in body weight from baseline to week 14: LS mean (95% CI), ANCOVA, LOCF; for Weight loss, placebo-adjusted change from baseline: week 54
[3] = test system: participants with overweight or obesity and type 2 diabetes; assay: Phase 2b study: safety; assay type: in vivo, human
[4] = test system: participants with overweight or obesity and type 2 diabetes; assay: Phase 2b study: hepatic parameters; assay type: in vivo, human; settings: LS mean (95% CI); for Percent change from baseline in GGT levels: after 54 weeks, ad hoc
[5] = test system: participants with overweight or obesity and type 2 diabetes; assay: Phase 2b study: glycemic control; assay type: in vivo, human; settings: on metformin, LS mean (95% CI), ANCOVA, LOCF
[6] = cited from earlier work; for Reduction of mean body weight: head-to-head phase 2 trial of semaglutide with liraglutide
[7] = cotadutide 100 µg s.c. once daily
[8] = cotadutide 200 µg s.c. once daily
[9] = cotadutide 300 µg s.c. once daily
[10] = liraglutide 1.8 mg s.c. once daily

- Impact of ADA titer above 80 on pharmacokinetics, relative to population average ([1]; cotadutide, trough concentrations higher at titer >80): approximately twofold
Substance: Cotadutide
- Anti-drug antibody (ADA) incidence ([1]; cotadutide-treated participants, all doses, high-sensitivity assay): 60.8%
- Percent change in body weight from baseline to week 14 [2, 7]: –2.98 [–3.87, –2.09] %
- Percent change in body weight from baseline to week 14 [2, 8]: –3.67 [–4.22, –3.13] %
- Percent change in body weight from baseline to week 14 [2, 9]: –5.01 [–5.57, –4.45] %
- Weight loss, placebo-adjusted change from baseline [2, 9]: –4.34%
- Pulse rate versus placebo ([3]; all tested doses of cotadutide, all P = 0.001 to P = 0.006): Increases in pulse rates
- Systolic blood pressure [3, 9]: reduction in systolic blood pressure
- Rate pressure product ([3]; cotadutide treatment, ad hoc): no notable changes in rate pressure product
- Percent change in fatty liver index, change from baseline [4, 7]: –8.08 [–10.62, –5.54] %
- Percent change from baseline in GGT levels [4, 7]: –10.54 [–26.75, 5.68] %
- Percent change in fatty liver index, change from baseline [4, 8]: –6.73 [–8.29, –5.17] %
- Percent change in fatty liver index, change from baseline [4, 9]: –8.18 [–9.79, –6.57] %
- Percent change from baseline in GGT levels [4, 9]: –12.17 [–22.45, –1.90] %
- Change from baseline to week 14 in HbA1c levels [5, 7]: –1.11 [–1.30, –0.93]
- Change from baseline to week 14 in HbA1c levels [5, 8]: –1.32 [–1.44, –1.21]
- Change from baseline to week 14 in HbA1c levels [5, 9]: –1.26 [–1.38, –1.14]

Substance: Liraglutide: GLP-1 receptor monoagonist, open-label active comparator 1.8 mg (HAEGTFTSDVSSYLEGQAAK([γGlu-Palmitoyl])EFIAWLVRGRG; chains of the INN, looked up) [reference compound]
- Percent change in body weight from baseline to week 14 ([2]; liraglutide 1.8 mg s.c. once daily, open-label): –3.44 [–4.20, –2.68] %
- Weight loss, placebo-adjusted change from baseline [2, 10]: –2.65%
- Reduction of mean body weight [6]: 7.8%
- Reduction of body weight ([6]; phase 2 and phase 3 clinical trials): 6–8%
- Percent change from baseline in GGT levels [4, 10]: –10.54 [–24.41, 3.33] %

Substance: semaglutide
- Reduction of mean body weight [6]: 6.0–13.8%
